Where “and” joins values, the source holds several entries; their conditions need not be identical. Identical values can stand only once. Calls of active or inactive are those of the source.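 The calls were made as follows: active = remaining nuclease activity at or below 52% of the solvent-only control at any tested dose; inactive = above 52% at every tested dose.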
System: ATP-dependent helicase/nuclease AddAB (Helicobacter pylori 26695)
Test: remaining H. pylori AddAB nuclease activity – biochemical, radioactivity, purified enzyme, 100 µM, powder samples, late-stage follow-up (AID 602422)
Details: [3H]-dsDNA TCA-soluble nuclease assay, at 100 µM, active compounds read low
Procedure, shortened: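 Test system – purified AddAB · Medium – Tris-HCl pH 8.5, MgCl2, ATP · Compound dosing – nominal 100 µM, 5% DMSO · Schedule – 20 min reaction, 37 °C · Measured by – scintillation counting, TCA-soluble counts · Evaluation – percent nuclease activity versus DMSO control, minus enzyme-free background · Benchmarks – DMSO control, no-enzyme background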

Compound	remaining nuclease activity
CCn1cc(C(=O)O)c(=O)c2cnc(N3CCN(C(=S)NC4CC5CCC4C5)CC3)nc21 (stereo not drawn)	6%
CC1CCc2c(sc(NC(=O)c3cccs3)c2C#N)C1 (stereo not drawn)	92% (inactive)
C=CCNC(=S)N1CCN(c2ncc3c(=O)c(C(=O)O)cn(CC)c3n2)CC1	93% (inactive)
CCn1cc(C(=O)O)c(=O)c2cnc(N3CCN(C(=S)Nc4ccccc4Cl)CC3)nc21	74% (inactive)
CCn1cc(C(=O)O)c(=O)c2cnc(N3CCN(C(=S)Nc4cccc(C(F)(F)F)c4)CC3)nc21	8%
CCn1cc(C(=O)O)c(=O)c2cc(F)c(N3CCN(C(=S)Nc4cccc(C(F)(F)F)c4)CC3)cc21	9%
CCn1cc(C(=O)O)c(=O)c2cnc(N3CCN(C(=S)Nc4ccccc4C(F)(F)F)CC3)nc21	90% (inactive)
CC1CCc2c(sc(NC(=O)c3ccc([N+](=O)[O-])o3)c2C#N)C1 (stereo not drawn)	89% (inactive)
CC1CCc2c(sc(NC(=O)c3ccc([N+](=O)[O-])o3)c2N)C1 (stereo not drawn)	128% (inactive)
CCn1cc(C(=O)O)c(=O)c2cnc(N3CCN(C(=S)Nc4ccc(Cl)cc4)CC3)nc21	19%
CCn1cc(C(=O)O)c(=O)c2cnc(N3CCN(C(=S)Nc4ccccc4C)CC3)nc21	81% (inactive)
CCn1cc(C(=O)O)c(=O)c2cnc(N3CCN(C(=S)Nc4ccc(F)cc4)CC3)nc21	43%
CCn1cc(C(=O)O)c(=O)c2cnc(N3CCN(C(=S)Nc4ccccc4)CC3)nc21	83% (inactive)
CCn1cc(C(=O)O)c(=O)c2cnc(N3CCN(C(=S)Nc4ccccc4F)CC3)nc21	74% (inactive)
N#Cc1c(NC(=O)c2cc(-c3ccccc3)on2)sc2c1CCCC2	42%
CSc1ncc(Cl)c(C(=O)Nc2sc3c(c2C(=O)NC2CCS(=O)(=O)C2)CCC(C)C3)n1 (stereo not drawn)	77% (inactive)
CCn1cc(C(=O)O)c(=O)c2cnc(N3CCN(C(=S)Nc4ccc5c(c4)OCCO5)CC3)nc21	62% (inactive)
CCn1cc(C(=O)O)c(=O)c2cnc(N3CCNCC3)nc21	103% (inactive)
CCn1cc(C(=O)O)c(=O)c2cnc(N3CCN(C(=S)NC)CC3)nc21	101% (inactive)

Compound	remaining nuclease activity
N#Cc1c(NC(=O)c2ccc(-c3ccccc3[N+](=O)[O-])o2)sc2c1CCCC2	73% (inactive)
CCn1cc(C(=O)O)c(=O)c2cnc(N3CCN(C(=S)NC(C)c4ccccc4)CC3)nc21 (stereo not drawn)	13%
CCn1cc(C(=O)O)c(=O)c2cnc(N3CCN(C(=S)NC(=O)c4ccco4)CC3)nc21	89% (inactive)
CCn1cc(C(=O)O)c(=O)c2cc(F)c(N3CCN(C(=S)Nc4ccccc4C(F)(F)F)CC3)cc21	51%
CCn1cc(C(=O)O)c(=O)c2cnc(N3CCN(C(=S)NC(=O)c4cccc(C)c4)CC3)nc21	95% (inactive)
CC1(C)Cc2c(sc(NC(=O)c3ccco3)c2C#N)CO1	69% (inactive)
CCn1cc(C(=O)O)c(=O)c2cnc(N3CCN(C(=S)NC(=O)c4ccccc4Cl)CC3)nc21	93% (inactive)
CCn1cc(C(=O)O)c(=O)c2cnc(N3CCN(C(=S)Nc4ccc5c(c4)OCO5)CC3)nc21	46%
Cc1ccc(C(=O)Nc2sc3c(c2C#N)CCC3)o1	98% (inactive)
CCn1cc(C(=O)O)c(=O)c2cnc(N3CCN(C(=O)Nc4ccccc4)CC3)nc21	92% (inactive)
N#Cc1c(NC(=O)c2ccccc2)sc2c1CCC2	111% (inactive)
CCn1cc(C(=O)O)c(=O)c2cnc(N3CCN(C(=S)NC(=O)c4cccnc4)CC3)nc21	101% (inactive)
CCn1cc(C(=O)O)c(=O)c2cnc(N3CCN(C(=S)NCc4ccccc4)CC3)nc21	55% (inactive)
CCn1cc(C(=O)O)c(=O)c2cnc(N3CCN(C(=S)Nc4ccccc4OC)CC3)nc21	68% (inactive)
CSc1ncc(Cl)c(C(=O)Nc2sc3c(c2C#N)CCC(C)C3)n1 (stereo not drawn)	100% (inactive)
N#Cc1c(NC(=O)C2CC=CCC2C(=O)O)sc2c1CCC2 (stereo not drawn)	92% (inactive)
N#Cc1c(NC(=O)c2ccco2)sc2c1CCC2	41%
Cc1sc(NC(=O)c2ccc(Br)o2)c(C#N)c1C	40%

Next, values leading:

remaining nuclease activity	Compound
65% (inactive)	N#Cc1c(NC(=O)c2cccc(F)c2)sc2c1CCCC2
92% (inactive)	N#Cc1c(NC(=O)c2ccc([N+](=O)[O-])o2)sc2c1CCCC2
33%	Cc1sc(NC(=O)c2cnccn2)c(C(=O)OC(C)C)c1-c1ccccc1
72% (inactive)	Cc1ccc(C(=O)Nc2sc3c(c2C#N)CCCCC3)o1
91% (inactive)	CC1CCc2c(sc(NC(=O)c3cnccn3)c2C#N)C1 (stereo not drawn)
10% and 36%	N#Cc1c(NC(=O)c2cnccn2)sc2c1CCCC2
70% (inactive)	N#Cc1c(NC(=O)c2cnccn2)sc2c1CCCCCC2
88% (inactive)	COC(=O)c1c(-c2cccc(C)c2)csc1NC(=O)c1cnccn1
21%	CNC(=O)c1c(NC(=O)c2nc(SCc3ccccc3)ncc2Cl)sc2c1CCCC2
93% (inactive)	COC(=O)c1c(NC(=O)c2cnccn2)sc2c1CCCC2
71% (inactive)	Cn1nccc1C(=O)Nc1sc2c(c1C#N)CCCC2
103% (inactive)	CCC(C)(C)C1CCc2c(sc(NC(=O)c3cnccn3)c2C#N)C1 (stereo not drawn)
31%	COC(=O)c1c(-c2ccccc2)csc1NC(=O)c1cnccn1
116% (inactive)	Nc1c(NC(=O)c2ccc([N+](=O)[O-])o2)sc2c1CCCC2
55% (inactive)	N#Cc1c(NC(=O)c2ccccc2C(=O)O)sc2c1CCCC2
87% (inactive)	NC(=O)c1c(NC(=O)c2cnccn2)sc2c1CCCC2

— PubChem BioAssay AID602422 (The Scripps Research Institute Molecular Screening Center, 2012)
